Values joined by “and” are separate entries in the source; they are usually repeats but may differ in a detail not shown here. Equal entries are not always repeated. “Also recorded” adds a separate entry of the source.
Assay: Plasma pharmacokinetics of AR-67 lactone and carboxylate
Format: in vivo, human
Settings: for Cmax, total: observed at 45 min of 1-hr infusion
In short: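 Test compound was given as a 1-h IV infusion daily × 5. Heparinized blood was drawn on days 1 and 4 of cycle 1: pre-dose, 5, 45 and 65 min, and 1.5, 2, 4, 6, 8 and 24 h after infusion start. Plasma lactone and carboxylate were quantified by validated HPLC-fluorescence. Parameters were noncompartmental. Cmax was the observed 45-min value. Half-life required ≥3 elimination-phase points.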

[1] = day 1 cycle 1, 1.2 mg/m^2 (n=2), mean
[2] = day 1 cycle 1, 1.67 mg/m^2 (n=3), mean
[3] = day 1 cycle 1, 2.34 mg/m^2 (n=3), mean
[4] = day 1 cycle 1, 3.23 mg/m^2 (n=3), mean
[5] = day 1 cycle 1, 4.5 mg/m^2 (n=1)
[6] = day 1 cycle 1, 6.3 mg/m^2 (n=1)
[7] = day 1 cycle 1, 7.5 mg/m^2 (n=7), mean
[8] = day 1 cycle 1, 8.9 mg/m^2 (n=4), mean
[9] = day 1 cycle 1, 12.4 mg/m^2 (n=2), mean
[10] = day 4 cycle 1, 1.2 mg/m^2 (n=1)

With CC[C@@]1(O)C(=O)OCc2c1cc1n(c2=O)Cc2c-1nc1ccc(O)cc1c2[Si](C)(C)C(C)(C)C [AR-67, 7-t-butyldimethylsilyl-10-hydroxycamptothecin] the “clearance with increasing dosage” value (1.2–12.4 mg/m^2/day) was “clearance was constant”, the “decrease in AUC between days 1 and 4” value (all patients, dexamethasone co-treatment) was ~ 20% and the “drug accumulation on day 4” value (daily × 5 dosing, cycle 1) was “No drug accumulation was observed; also recorded: no evidence of accumulation”. The Clearancetotal [1] was 13.8 L/hr/m^2, the “Lactone AUC(0−∞)” value [1] was 81 ng·h/mL and the “Total AUC(0−∞)” value [1] was 88 ng·h/mL. For the same compound, the “Vss, total” value [1] was 7.4 L/m^2, the “Cmax, total” value [1] was 77.6 ng/mL and the Clearancetotal [2] was 13.2 L/hr/m^2. For the same compound, the “Lactone AUC(0−∞)” value [2] was 117 ng·h/mL, the “Total AUC(0−∞)” value [2] was 128 ng·h/mL and the “Vss, total” value [2] was 13.1 L/m^2. The “Cmax, total” value [2] was 96.9 ng/mL, the Clearancetotal [3] was 14.1 L/hr/m^2 and the “Lactone AUC(0−∞)” value [3] was 186 ng·h/mL. The “Total AUC(0−∞)” value [3] was 201 ng·h/mL, the “Vss, total” value [3] was 13.5 L/m^2 and the “Cmax, total” value [3] was 158.9 ng/mL. For the same compound, the Clearancetotal [4] was 11.6 L/hr/m^2, the “Lactone AUC(0−∞)” value [4] was 269 ng·h/mL and the “Total AUC(0−∞)” value [4] was 290 ng·h/mL. For the same compound, the “Vss, total” value [4] was 9.6 L/m^2, the “Cmax, total” value [4] was 221.9 ng/mL and the Clearancetotal [5] was 21 L/hr/m^2. For the same compound, the “Lactone AUC(0−∞)” value [5] was 179 ng·h/mL, the “Total AUC(0−∞)” value [5] was 214 ng·h/mL and the “Vss, total” value [5] was 32.7 L/m^2. For the same compound, the “Cmax, total” value [5] was 117.8 ng/mL, the Clearancetotal [6] was 12.9 L/hr/m^2 and the “Lactone AUC(0−∞)” value [6] was 334 ng·h/mL. The “Total AUC(0−∞)” value [6] was 490 ng·h/mL, the “Vss, total” value [6] was 51.6 L/m^2 and the “Cmax, total” value [6] was 168.5 ng/mL. The Clearancetotal [7] was 13.1 L/hr/m^2, the “Lactone AUC(0−∞)” value [7] was 498 ng·h/mL and the “T(1/2)total” value [7] was 1.4 h. The “Total AUC(0−∞)” value [7] was 581 ng·h/mL, the “Vss, total” value [7] was 18.7 L/m^2 and the “Cmax, total” value [7] was 349.7 ng/mL. For the same compound, the Clearancetotal [8] was 18.9 L/hr/m^2, the “Lactone AUC(0−∞)” value [8] was 471 ng·h/mL and the “T(1/2)total” value [8] was 1.6 h. For the same compound, the “Total AUC(0−∞)” value [8] was 502 ng·h/mL, the “Vss, total” value [8] was 30.1 L/m^2 and the “Cmax, total” value [8] was 290.6 ng/mL. For the same compound, the Clearancetotal [9] was 15.8 L/hr/m^2, the “Lactone AUC(0−∞)” value [9] was 686 ng·h/mL and the “T(1/2)total” value [9] was 1.1 h. For the same compound, the “Total AUC(0−∞)” value [9] was 786 ng·h/mL, the “Vss, total” value [9] was 18.1 L/m^2 and the “Cmax, total” value [9] was 464.7 ng/mL. For the same compound, the Clearancetotal (day 1 cycle 1, All dosage levels (N=26), mean) was 14.5 ±4.1 L/hr/m^2 and 14.5 L/hr/m^2, the “T(1/2)total” value (day 1 cycle 1, All dosage levels, mean) was 1.4 h and the Clearancetotal [10] was 23.6 L/hr/m^2. The “Lactone AUC(0−∞)” value [10] was 49 ng·h/mL, the “Total AUC(0−∞)” value [10] was 51 ng·h/mL and the “Vss, total” value [10] was 15.6 L/m^2. For the same compound, the “Cmax, total” value [10] was 51.6 ng/mL and the Clearancetotal (day 4 cycle 1, 1.67 mg/m^2 (n=3), mean) was 16.7 L/hr/m^2.
